Data taken from ChEMBL document CHEMBL4513216, “Probing the Open Global Health Chemical Diversity Library for Multistage-Active Starting Points for Next-Generation Antimalarials” (ACS Infect Dis, 2020).

Test: Toxicity liver stage against HepG2, at 10uM
Type: cell-based
Design: test concentration 10 uM, cell line HepG2-A16-CD81EGFP
Conditions: human, HepG2-A16-CD81EGFP cells; read-out: INHIBITION
Method in brief: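 Uninfected HepG2-A16-CD81EGFP cells, 3 × 10^3 per well, 1536-well, plated on prespotted compound at 10 μM final, parasite-free screening media added to match infected plates; puromycin 10 μM positive, DMSO 0.5% negative; run in parallel with 48 h PbLuc assay at 37 °C, 5% CO2; viability by CellTiter-Glo luminescence, normalized to controls.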

Row | Compound | cytotoxicity at 10 µM
1 | Cc1cc2nc(CO[C@H]3CN(CC4CC4)C[C@H]3F)[nH]c2cc1C | 1.04%
2 | CS(=O)(=O)Nc1ccc([C@H]2OCC(=O)N[C@@H]2CO)cc1 | -5.4%
3 | O=C1N(Cc2cccnc2)C[C@H]2CN(C3CCOCC3)CCN12 | -9.7%
4 | Nc1c(N2CCCC2)ncnc1N1CCOCC1 | 12.8%
5 | CCOCC1CN(S(=O)(=O)C2CC2)Cc2ncn(CC3CC3)c21 (stereo unspecified) | 4.44%
6 | Cc1cccc(CN2CC3(CCN(C(N)=O)CC3)OCC2=O)n1 | 2.17%
7 | C[C@H]1C[C@@H]2CCN(C(=O)c3cnccn3)C[C@H]2O1 | 2.96%
8 | Cc1nn(C)c2nc3c(c(C(=O)/N=c4\[nH]nc(C(C)C)s4)c12)CCC3 | -2.25%
9 | CC(=O)N1N=C(c2ccccc2)OC1C(=O)NCCC1=CCCCC1 (stereo unspecified) | 9.74%
10 | Cc1nn(Cc2ccc(C(=O)NC3CCS(=O)(=O)C3)cc2)c(C)c1Br (stereo unspecified) | -3.71%
11 | CCn1ccc(-c2nnc(SCC(=O)Nc3ccc(C)cc3)n2CC)n1 | 5.11%
12 | CCOc1ccc(NC(C)=O)cc1S(=O)(=O)Nc1ccon1 | -10.8%
13 | CCN(CC)C(=O)c1nnsc1-c1ccccc1 | 1.88%
14 | CCn1cc(CN(C)S(=O)(=O)c2cnn(C)c2)cn1 | 8.16%
15 | Cc1nc(CN(C)C(=O)CN(C)C)nc2c1CCC(=O)N2CCC(C)C | -10.5%
16 | Cc1cc(C)n(CCNCc2cc(-c3ccccc3)c[nH]c2=O)n1 | -2.47%
17 | O=C(CCn1ccnc1)N1CC[C@H](Oc2cccc(F)c2)[C@@H](O)CC1 | -1.83%
18 | CC(C)n1nccc1CN1Cc2nccn2CC1c1ccccc1 (stereo unspecified) | 5.38%
19 | Cc1nc(NCC2CCOCC2)cc(C2CCN2S(C)(=O)=O)n1 (stereo unspecified) | 2.58%
20 | O=C(O)c1ccccc1CN1CCCC(Cc2ccn[nH]2)C1 (stereo unspecified) | 2.79%
21 | Cc1nc2c(c(NCCN3CCOCC3)n1)CCN(C)C2 | 4.09%
22 | Cc1cc(C)nc(C2CCCN2c2ccnc(C)n2)n1 (stereo unspecified) | -16.4%
23 | Cc1nc[nH]c1CN1CCN(C2CCOCC2)CC(C(N)=O)C1 (stereo unspecified) | -19.5%

Row | Compound | cytotoxicity at 10 µM
24 | Cc1ccc(-n2c(SCC(=O)O)nnc2-c2cccc(C)c2)cc1 | -2.05%
25 | CC(=O)N1CCC(Cc2cnc(C(=O)N3CCCC3)cn2)C1 (stereo unspecified) | -23.6%
26 | O=S(=O)(N1CCCCC1)N1CCC(Oc2cnccn2)CC1 | -14.1%
27 | CN(C)S(=O)(=O)N1CCN(Cc2ccnc(N3CCCC3)n2)CC1 | -4.42%
28 | O=C(CN(Cc1cccs1)C1CCS(=O)(=O)C1)NCC1CCCCC1 (stereo unspecified) | 0.611%
29 | CCC1(CC)CC(=O)N(CC(O)c2ccc(Cl)cc2)C1=O (stereo unspecified) | 4.06%
30 | Cc1cccc2nc(CN3CCC(Cn4ccnn4)CC3)cc(=O)n12 | 2.62%
31 | CCN(Cc1ccc(N(C)C)cc1)S(=O)(=O)c1cc(Br)ccc1OC | 5.12%
32 | CCS(=O)(=O)NCC(=O)N(C1CC1)C1Cc2ccccc2C1 | 4.25%
33 | COC(=O)NCC(=O)NC1(C)CCc2ccccc2C1 (stereo unspecified) | 4.29%
34 | COC1CCN(c2ccc(F)cc2CN(C)C(C)C(N)=O)CC1 (stereo unspecified) | 9.13%
35 | CCc1ccc(C(COC)NC(=O)c2ccsc2)o1 (stereo unspecified) | 1.57%
36 | O=C(OCc1ccccc1)c1cccc(NC(=O)C2COCCO2)c1 (stereo unspecified) | -0.488%
37 | Cc1cnc(C(=O)NCC(c2ccc(C)o2)N2CCOCC2)cn1 (stereo unspecified) | -7.2%
38 | CNC(=O)CCS(=O)(=O)Cc1coc(-c2ccc(F)cc2)n1 | -3%
39 | Cc1cn2nc(N3CCn4c(nnc4C(C)C)C3)sc2n1 | 5.73%
40 | Cc1nn(CC(=O)N2CCCN(c3cccnn3)CC2)c(C)c1Cl | -1.2%
41 | Cc1cc2c(o1)CC(C)(C)CC2NC(=O)CNC(=O)C1CC1 (stereo unspecified) | 4.57%
42 | COCc1noc(-c2nn(-c3ccc(F)cc3)c3c2CCC3)n1 | 2.87%
43 | N#Cc1ccc(NCc2cccc(COC3CCOCC3)c2)nc1 | 32.4%
44 | Cc1nc(NC(=O)N[C@H](CO)c2ccccc2)sc1C | -7.32%
45 | c1cc(CN2CCSC3(CCCCC3)C2)no1 | 0.807%
46 | CS(=O)(=O)c1nccn1CCOc1ccccc1F | 4.05%

Row | Compound | cytotoxicity at 10 µM
47 | CC(CO)N(C)C(=O)c1cn(-c2ccc(Br)cc2)cn1 (stereo unspecified) | -2.87%
48 | OC1(CNC2CCN(c3ccccn3)CC2)CCc2ccccc21 (stereo unspecified) | -3.48%
49 | Cc1ccc(CC(=O)N2CCOC(c3nc(C(C)(C)C)n[nH]3)C2)cn1 (stereo unspecified) | -5.96%
50 | c1cncc(N2CCCn3nnc(CN4CCOCC4)c3C2)c1 | 2.46%
51 | CO[C@H]1CCN(S(=O)(=O)c2cccs2)[C@H]1Cc1ccncc1 | -75%
52 | CN(C)C(=O)[C@H]1C[C@H]2OCC[C@H]2N(Cc2ccccn2)C1 | -75.5%
53 | CC(C)NC(=O)N1CCC2(CC(=O)N(c3cccc(F)c3)C2)C1 (stereo unspecified) | 3.46%
54 | CCC1CN(C(=O)c2ncccc2O)CCC(=O)N1Cc1ccccc1 (stereo unspecified) | 3.2%
55 | Cc1nn(C)c2ncnc(NCC(O)CN3CCCCC3)c12 (stereo unspecified) | 1.2%
56 | O=C(CC(F)(F)F)N1CCCC(c2nccn2Cc2ccncc2)C1 (stereo unspecified) | 3.22%
57 | C[C@@H]1CN(C2CCN(c3ccccc3F)CC2)CC[C@]1(C)O | -5.32%
58 | N[C@@H]1CC[C@@H](Nc2nccc(CCC(F)(F)F)n2)C1 | -3.73%
59 | CCN(Cc1noc(C2CCC2)n1)C(=O)c1cnc2ccccc2c1 | 8.59%
60 | COCCN1CCC(CNC(=O)Nc2ccc(F)c(Cl)c2)C1 (stereo unspecified) | 2.59%
61 | Cc1cc(C(=O)N2CC(O)CO2)c2cccc(C)c2n1 (stereo unspecified) | 7.13%
62 | CN(Cc1cccc(O)c1)C(=O)c1ccc(CCC(C)(C)O)cc1 | 3.58%
63 | CCc1ccc2nc(-c3cnn(C)c3)cc(C(=O)N3CCCC3)c2c1 | 0.753%
64 | Cc1nc(CN(C)C(=O)C2CC(=O)N(c3cccc(O)c3)C2)cs1 (stereo unspecified) | -0.968%
65 | O[C@@]1(CNCCCOc2cccnc2)CCCN2CCCC[C@@H]21 | 3.42%
66 | Cc1cc(C)c(C#N)c(NCCSc2nncn2C)n1 | -1.01%
67 | CN1C[C@@H](NC(=O)C(C)(C)C)C[C@H]1C(=O)NCc1ncc[nH]1 | 0.452%
68 | CC(C)(C)N1CC(C(=O)NCc2nc(C3CCCCC3)no2)CC1=O (stereo unspecified) | 1.08%
69 | CSc1ccc(C(=O)N2CCCC(Nc3ccc(F)cc3)C2)cc1 (stereo unspecified) | -11.4%

Row | Compound | cytotoxicity at 10 µM
70 | Cc1c(C(=O)N(C)C)cccc1N(C)S(C)(=O)=O | 8.19%
71 | CC(C)CN1CCCn2nc(CNC(=O)CCCc3cn[nH]c3)cc2C1 | -6.36%
72 | CCCOCCN1CCC2(CC1)CC(c1ccccc1)C(=O)N2C (stereo unspecified) | 38.1%
73 | COCc1c(C(=O)NC2CCCC2)nnn1-c1ccc(C)cc1 | 5.97%
74 | Cc1nc(C)n(C2CCCN(C(=O)CCOCC(C)C)C2)n1 (stereo unspecified) | -0.734%
75 | Cc1nc(-c2ccccc2)n(CC(=O)NC2CCCC2)n1 | -0.248%
76 | COc1ccccc1CNC(=O)CNCCn1cc(C)cn1 | -1.9%
77 | O=C(CN1C=Nc2ccccc2S1(=O)=O)NCc1ccccc1 | -3.95%
78 | Cc1ccc(C(=O)NC2CCN(CC(=O)N(C)c3ccccc3)CC2)o1 | -3.73%
79 | Cc1cnc2c(S(=O)(=O)NCC3CC3)cccc2c1 | -2.87%
80 | CCc1ncc2c(n1)CN(CC(=O)Nc1ccncc1)CC2 | 0.0264%
81 | Cc1nccn1C1CCCN(C(=O)c2ccc3nnc(C)n3c2)C1 (stereo unspecified) | 2.01%
82 | CC(C(=O)NC1CC1)N1CCN(Cc2ccn(C)c(=O)c2)CC1 (stereo unspecified) | -5.57%
83 | Cc1cc(C)cc(C(=O)Nc2cn[nH]c2)c1 | -6.57%
84 | N#CC1(C(=O)N2CCCN(c3nccs3)CC2)CCCC1 | -11.1%
85 | CCOc1c(Cl)cc(/C=C/c2ncc(C(=O)O)s2)cc1OC | 3.91%
86 | O=C(COCc1ccccc1)N1CCCC1c1noc(C2CC2)n1 (stereo unspecified) | -1.98%
87 | Cc1nc(C2CCCN2C(=O)COCc2ccccc2)no1 (stereo unspecified) | -2.66%
88 | Cc1ncccc1CNCC1CCCN1c1cccnn1 (stereo unspecified) | -14.2%
89 | Cc1cc(F)ccc1CNCc1cccc(C(=O)N2CCCC2)c1 | -10.8%
90 | Cc1noc(C2CCN(C(=O)c3cc(Br)ccc3F)CC2)n1 | -6.14%
91 | CN(Cc1ccco1)C(=O)CN1CCCCC1Cn1cncn1 (stereo unspecified) | 3.61%
92 | COC(=O)N1CCCN(C(=O)c2cccc3cccnc23)CC1 | 8.33%

Row | Compound | cytotoxicity at 10 µM
93 | CC1CN(CC(=O)N2CCCC2)CCN1c1ccc2nncn2n1 (stereo unspecified) | -5.46%
94 | COc1ccccc1CC(=O)NS(=O)(=O)c1cncc(Br)c1 | -12.7%
95 | COc1cccc(C(=O)N2CCCCC2CNC(N)=O)c1 (stereo unspecified) | -7.03%
96 | CCOc1ccc(C#N)cc1NCC(=O)Nc1cc(C)no1 | -6.67%
97 | O=C(CN1CCCC(Cn2cncn2)C1)NCCOc1ccccc1 (stereo unspecified) | 5.61%
98 | CC(C)c1nc(CCNC(=O)NCc2ccnc(N(C)C)c2)cs1 | -4.69%
99 | CCc1nc(C2CCCN(C(=O)c3ccc(OC(C)C)nc3)C2)no1 (stereo unspecified) | 3.25%
100 | CNC(=O)CN1CCC(NC(=O)N(C)Cc2cc(C)on2)CC1 | -0.626%
101 | c1ccc(CNc2cc(C3CCCNC3)ccn2)nc1 (stereo unspecified) | -0.565%
102 | O=C(c1ccoc1)N1CCC(NCc2ccccc2Cl)CC1 | 3.95%
103 | O=C(CC1CC2(CCN(CC3CC3)CC2)Oc2ccccc21)NC1CC1 (stereo unspecified) | 8.5%
104 | CCC1=N[C@@]2(CC[C@@H]3CN(CC4CC4)C[C@@H]32)C(=O)N1CC | 6.56%
105 | CNC(=O)CN1CCC12CCN(C(=O)Cc1ccccc1)C2 (stereo unspecified) | -75.4%
106 | CN1CCCc2c1nc1c(c2N)CCCC1 | 11.2%
107 | CN(C)C(=O)CO[C@H]1CN(Cc2cccc(C#N)c2)[C@@H]2COC[C@H]12 | 11.4%
108 | COCCNC(=O)C1CN(Cc2cccc(C)n2)Cc2ccnn2C1 (stereo unspecified) | -79.2%
109 | CN(Cc1cn2c(n1)CN(C(=O)c1ccc[nH]1)CC2)Cc1ccco1 | -3.55%
110 | CCC=C(C)C(=O)N1CSCC1C(=O)NC1=NCCS1 (stereo unspecified) | 11.8%
111 | COc1cccc(C(=O)N2C[C@@H]3CC[C@H]2CN(Cc2cscn2)C3)c1 | 1.5%
